Screening data deposited in PubChem by several laboratories.
CYP2C19 inhib: blockers of cytochrome P450 2C19 activity – biochemical, luminescence, ADME assay, primary screen; P33261; CYP2C19 Supersomes, luciferin-H EGE luminescence, 30 min; inhibition, % at 5 µM; actives 21% (n = 96,000); AID 778, 2007;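 active = CYP2C19 inhibition above a set limit at 5 µM in the primary screen, cut at about 50% in these data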;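 note: plate controls were negative control wells for no effect and 2.5 mM tranylcypromine positive control for full effect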
Cav3 T inh: Cav3.2 calcium influx blockers – cell-based, Fluo-4 calcium fluorescence, FDSS, MLSMR library, primary screen; actives 4% (n = 100,000); B-score at 10 µM; Voltage-dependent T-type calcium channel subunit alpha-1H (Homo sapiens), O95180; AID 449739, 2010; Cav3.2-expressing cells; active compounds read low;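 active = single-dose well whose peak fluorescence ratio is a statistical outlier from its plate by either plate-standardised score or position-corrected B-score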
Rev-RRE block: HIV-1 Rev-RRE binding inhibitors, primary screen, biochemical, FRET, protein-RNA interaction | actives 0.79% (n = 97,000) | Rev peptide-RRE RNA binding | AID 704, 2007 | inhibition, % at 8 µM;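 active = inhibition above the screen-wide mean plus 3 SD, cut at about 35% in these data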;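 note: 0% = median DMSO wells and 100% = median Neomycin B control wells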
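assay system = Cy5-tagged RRE RNA duplex with fluorescein-tagged Rev peptide | incubation = 5 + 15 min at 25 °C | also added = labelled Rev peptide | measure = % inhibition of FRET ratio versus controls | benchmarks = DMSO wells as 0% and neomycin B wells as 100% inhibition | measured by = FRET fluorescence readout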
CYP2C9 act: human CYP2C9 activators, primary screen, biochemical, luminescence; Cytochrome P450 2C9 (Homo sapiens), P11712; recombinant CYP2C9, luciferin-H conversion; active compounds read high; factor 1 = untreated enzyme, 0 = blocked; activation factor at 5 µM; actives 1.4% (n = 96,000);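 active = activation factor of 2 or more for CYP2C9 at a 5 µM dose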;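 note: 0 = sulfaphenazole-blocked wells and 1 = vehicle-only wells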
CYP2C9 inh: blockers of cytochrome P450 2C9 activity – biochemical, luminescence, ADME assay, primary screen; P11712; CYP2C9 Supersomes, luciferin-H conversion; inhibition, % at 5 µM; actives 20% (n = 96,000); AID 777, 2007;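 active = blocking of liver enzyme CYP2C9 beyond about 50% at 5 µM, limit read from the data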
CYP2C19 activ: human CYP2C19 activators, primary screen, biochemical, luminescence | Cytochrome P450 2C19 (Homo sapiens), P33261 | recombinant CYP2C19, luciferin-H EGE luminescence; active compounds read high; 0 = fully inhibited enzyme, 1 = untreated enzyme | activation factor at 5 µM | 96,000 tested, under 10 active;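 active = activation factor of at least 2 at 5 µM in the primary screen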;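 note: 0 = wells with 2.5 mM tranylcypromine and 1 = vehicle-only wells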
Starred values were filed as active, the others as inactive; [ ] = another dose, or the depositor's remark. A selection: hits, their analogues and other compounds. The true share with any hit is near 27%.

O=C1NC2(CCCCC2)Oc2ccccc21 was read as CYP2C19 inhib 24, Cav3 T inh 0.17, Rev-RRE block 5, CYP2C9 act 1, CYP2C9 inh -4 and CYP2C19 activ 0.8.
For CC1(C)CC(=O)c2cc(C(=O)O)c(=O)n(-c3ccccc3)c2C1 the results were CYP2C19 inhib -16, Cav3 T inh 0.88, Rev-RRE block 3, CYP2C9 act 1.2, CYP2C9 inh -19 and CYP2C19 activ 1.2.
`Cc1nnc(SCC(=O)Nc2ncc3c(n2)CC(c2ccccc2)CC3=O)s1` (configuration not stated) gave CYP2C19 inhib 1, Cav3 T inh -0.045, Rev-RRE block 9, CYP2C9 act 0.7, CYP2C9 inh 28 and CYP2C19 activ 1.
COc1ccc(NC(=O)c2nc[nH]c2C(=O)N2CCC(C)CC2)cc1 was read as Cav3 T inh -0.84.
COc1ccccc1NC(=O)N1CCN(c2ccccc2F)CC1 was read as CYP2C19 inhib 41, Cav3 T inh 0.074, Rev-RRE block 4, CYP2C9 act 2.4*, CYP2C9 inh -135 and CYP2C19 activ 0.6.
For c1ccc(CN2CCN(c3nc(-c4ccccc4)nc(-n4ccnc4)n3)CC2)cc1 the results were CYP2C19 inhib 34, Cav3 T inh -0.037, Rev-RRE block 4, CYP2C9 act 0.4, CYP2C9 inh 57* and CYP2C19 activ 0.7.
Screening O=C(CSc1nc2ccccc2c(=O)n1Cc1ccco1)c1ccccc1 returned CYP2C19 inhib 34, Cav3 T inh -2.2, Rev-RRE block 6, CYP2C9 act 0.3, CYP2C9 inh 72* and CYP2C19 activ 0.7.
CN(C)CC(C)(C)CNS(=O)(=O)c1ccc(Cl)c(Cl)c1 was read as CYP2C19 inhib 83*, Cav3 T inh 0.74, Rev-RRE block 1, CYP2C9 act 0.5, CYP2C9 inh 50* and CYP2C19 activ 0.2.
For O=C(CNC(=O)Cn1cnc2sc3c(c2c1=O)CCCC3)NCc1ccccn1 the results were CYP2C19 inhib -11, Cav3 T inh 0.71, Rev-RRE block 5, CYP2C9 act 0.9, CYP2C9 inh 12 and CYP2C19 activ 1.1.
`CCN(CC)c1ccc2cc(-c3nc4ccccc4[nH]3)c(=O)oc2c1` gave CYP2C19 inhib 44, Cav3 T inh -7.3*, Rev-RRE block 135*[fluorescence artefact?], CYP2C9 act 0.7, CYP2C9 inh 25 and CYP2C19 activ 0.6.
Screening Cc1nc(-c2ccccc2)sc1C1(C)CC(c2ccc(C#N)cc2)=NO1 (configuration not stated) returned Cav3 T inh 0.28.
Screening O=C(NCc1ccccn1)c1ccc(COc2ccc(Cl)cc2)o1 returned CYP2C19 inhib 8, Cav3 T inh -0.63, Rev-RRE block 4, CYP2C9 act 0.9, CYP2C9 inh 5 and CYP2C19 activ 0.9.
`COc1cc(C2C(C#N)=C(N)Oc3cc(C)oc(=O)c32)ccc1OC(=O)N1CCOCC1` (configuration not stated) gave CYP2C19 inhib -7, Cav3 T inh 0.33, CYP2C9 act 0.8, CYP2C9 inh 24 and CYP2C19 activ 1.1.
For O=C(c1ccc2c3c(cccc13)CC2)N1CCOCC1 the results were CYP2C19 inhib 34, Cav3 T inh 0.62, Rev-RRE block 8, CYP2C9 act 2.1*, CYP2C9 inh -112 and CYP2C19 activ 0.7.
`Cc1c(C(=O)OCC2CCCO2)[nH]c2c1C(=O)CC(c1ccco1)C2` (configuration not stated) gave CYP2C19 inhib 69*, Rev-RRE block -19, CYP2C9 act 0.1, CYP2C9 inh 92* and CYP2C19 activ 0.3.
For CCOc1cc(-c2noc(N)c2C#N)cc(OCC)c1OCC the results were CYP2C19 inhib 42, Rev-RRE block 11, CYP2C9 act 0.5, CYP2C9 inh 53* and CYP2C19 activ 0.6.
O=S(=O)(NCc1ccccc1)c1ccc(F)cc1Br was read as Cav3 T inh -0.21.
